Experimental data as given in ChEMBL document CHEMBL1132342, “Novel hypotensive agents from Verbesina caracasana. 6. Synthesis and pharmacology of caracasandiamide” (1999).
“And” between values parts separate entries of the source, which are not always exact repeats. Identical values can stand only once.

Tests used:
[1] = tested on: Rattus norvegicus; test: Change in diastolic blood pressure after iv administration of 1600 ug/Kg in anesthetized rats; format: functional, Artery
Method in brief: (§1)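 Adult male Wistar rats under ip ethylurethane (10% w/v in saline, 1 mL/kg) with tracheal cannula and spontaneous breathing, kept at 37 °C. Arterial BP was recorded by femoral artery catheter; compound in saline (50 µL) was given via femoral vein at 50–3200 µg/kg, ratio 2.0. Peak change is given as mean ± SE, n = 12 (n = 7 at 3200 µg/kg).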

[2] = tested on: Rattus norvegicus; test: Change in diastolic blood pressure after iv administration of 1600 ug/Kg in the presence of adrenaline (agonist) in anesthetized rats; format: functional, Artery
Method in brief: (§2)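 Urethane-anesthetized male Wistar rats (16 rats, two equal groups) received 400 or 1600 µg/kg compound iv. Cardiovascular responses to iv agonist boluses (noradrenaline 1 µg/kg, acetylcholine 2.50 µg/kg, adrenaline, isoprenaline) were measured before and after compound dosing. Peak responses are given as mean ± SE; p < 0.05 versus control mean.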

[3] = tested on: Rattus norvegicus; test: Change in diastolic blood pressure after iv administration of 3200 ug/Kg in anesthetized rats; format: functional, Artery; method in brief: as §1
[4] = tested on: Rattus norvegicus; test: Change in diastolic blood pressure after iv administration of 4.12 uM/kg in anesthetized rats; format: functional, Artery
[5] = tested on: Rattus norvegicus; test: Change in diastolic blood pressure after iv administration of 400 ug/Kg in the presence of adrenaline (agonist) in anesthetized rats; format: functional, Artery; method in brief: as §2
[6] = tested on: Rattus norvegicus; test: Change in systolic blood pressure after iv administration of 800 ug/Kg compound (treatment with papaverine(1 mg/Kg/min, iv)in anesthetized rats; format: functional, Artery
Method in brief: (§3)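 Anesthetized rats, n = 6 per group, received iv doses of 200–1600 µg/kg (ratio 2.0) either alone (control) or under pretreatment: continuous iv papaverine infusion 1 mg/kg/min, reserpine 5 mg/kg/day ip for 2 days, or hexamethonium 5 mg/kg iv. Peak changes in BP, heart rate and dP/dt recorded; means ± SE, p < 0.05 versus control.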

[7] = tested on: Rattus norvegicus; test: Change in diastolic blood pressure after iv administration of 800 ug/Kg compound (treatment with reserpine(5 mg/kg/day for 2 days, ip)in anesthetized rats; format: functional, Artery
Method in brief: (§4)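 In anesthetized male Wistar rats, responses to iv compound (200–1600 µg/kg, ratio 2.0) were measured alone and under three pretreatments: continuous iv papaverine infusion (1 mg/kg/min), ip reserpine (5 mg/kg/day for 2 days), or iv hexamethonium (5 mg/kg). Peak changes are given as mean ± SE, n = 6 per group; p < 0.05 versus control.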

[8] = tested on: Rattus norvegicus; test: Change in diastolic blood pressure after iv administration of 800 ug/Kg in anesthetized rats; format: functional, Artery; method in brief: as §1
[9] = tested on: Rattus norvegicus; test: Change in systolic blood pressure after iv administration of 1600 ug/Kg compound (treatment with reserpine(5 mg/kg/day for 2 days, ip)in anesthetized rats; format: functional, Artery
Method in brief: (§5)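 Urethane-anesthetized male Wistar rats, 6 per group, received iv doses of 200-1600 µg/kg (ratio 2.0) given alone or under a pretreatment. Pretreatments were continuous iv papaverine infusion (1 mg/kg/min), reserpine 5 mg/kg/day ip for 2 days, or hexamethonium 5 mg/kg iv. Peak changes in femoral arterial BP and HR were recorded; values are mean ± SE.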

[10] = tested on: Rattus norvegicus; test: Change in heart rate after iv administration of 1600 ug/kg compound (treatment with reserpine(5 mg/kg/day for 2 days, ip))in anesthetized rats; format: functional; method in brief: as §4
[11] = tested on: Rattus norvegicus; test: Change in heart rate after iv administration of 1600 ug/Kg in the presence of adrenaline (agonist) in anesthetized rats; format: functional; method in brief: as §2
[12] = tested on: Rattus norvegicus; test: Change in heart rate after iv administration of 400 ug/kg compound (treatment with hexamethonium (5 mg/kg, iv))in anesthetized rats; format: functional; method in brief: as §5
[13] = tested on: Rattus norvegicus; test: Change in heart rate after iv administration of 400 ug/Kg in the presence of adrenaline (agonist) in anesthetized rats; format: functional; method in brief: as §2
[14] = tested on: Rattus norvegicus; test: Change in heart rate after iv administration of 800 ug/Kg compound (treatment with hexamethonium (5 mg/Kg, iv)in anesthetized rats; format: functional; method in brief: as §5
[15] = tested on: Rattus norvegicus; test: Change in mean aortic flow after iv administration of 100 ug/Kg in anesthetized rats; format: functional
Method in brief: (§6)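 Male Wistar rats (299 ± 3 g) were anesthetized with ethylurethane ip, tracheally cannulated and breathing spontaneously, at 37 °C, and stabilized for 60 min. Doses of 50-3200 µg/kg (ratio 2.0) in saline were injected by femoral vein, 50 µL each. Recordings: femoral arterial BP, electromagnetic abdominal-aortic flow, SV from integrated pulsatile flow, polygraphic RF. Peak changes, mean ± SE, n = 12 (n = 7 at 3200).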

[16] = tested on: Rattus norvegicus; test: Maximum rate of rise of the left ventricular isovolumetric pressure was measured after iv administration of 800 ug/Kg compound (treatment with papaverine(1 mg/Kg/min, iv)in anesthetized rats; format: functional, Heart left ventricle; method in brief: as §3
[17] = tested on: Rattus norvegicus; test: Maximum rate of rise of the left ventricular isovolumetric pressure was measured after iv administration of 800 ug/Kg in anesthetized rats; format: functional, Heart left ventricle
Method in brief: (§7)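 Urethane-anesthetized (10% w/v, […] ip in saline) adult male Wistar rats, trachea cannulated, breathing spontaneously, 37 °C. Femoral artery catheter for blood pressure, femoral vein for dosing. Sequential iv doses 50–3200 µg/kg (ratio 2.0) in saline, each given after parameters returned to baseline. Peak changes recorded; means ± SE, n = 12 (n = 7 at 3200 µg/kg).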

[18] = tested on: Rattus norvegicus; test: Maximum rate of rise of the left ventricular isovolumetric pressure was measured after iv administration of 1600 ug/Kg in the presence of acetylcholine (agonist) in anesthetized rats; format: functional, Heart left ventricle
Method in brief: (§8)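 Anesthetized male Wistar rats, two groups of 8, received 400 or 1600 µg/kg iv. Before and after this dose, iv agonist challenges were given: noradrenaline 1 µg/kg, adrenaline, acetylcholine 2.50 µg/kg, or isoprenaline. Systolic/diastolic BP, heart rate and dP/dt responses were recorded before (control) and after dosing; significance was set at p < 0.05 versus control.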

[19] = tested on: Rattus norvegicus; test: Maximum rate of rise of the left ventricular isovolumetric pressure was measured after iv administration of 400 ug/Kg in anesthetized rats; format: functional, Heart left ventricle; method in brief: as §7
[20] = tested on: Rattus norvegicus; test: Maximum rate of rise of the left ventricular isovolumetric pressure was measured after iv administration of 400 ug/Kg in the presence of isoprenaline (agonist) in anesthetized rats; format: functional, Heart left ventricle; method in brief: as §8
[21] = tested on: Rattus norvegicus; test: Change in respiratory frequency after iv administration of 3200 ug/Kg in anesthetized rats; format: functional; method in brief: as §6
[22] = tested on: Rattus norvegicus; test: Change in respiratory frequency after iv administration of 800 ug/Kg in anesthetized rats; format: functional; method in brief: as §6
[23] = tested on: Rattus norvegicus; test: Maximum rate of rise of the left ventricular isovolumetric pressure was measured after iv administration of 3200 ug/Kg in anesthetized rats; format: functional, Heart left ventricle; method in brief: as §7
[24] = tested on: Rattus norvegicus; test: Maximum rate of rise of the left ventricular isovolumetric pressure was measured after iv administration of 1600 ug/Kg in the presence of noradrenaline (agonist) in anesthetized rats; format: functional, Heart left ventricle; method in brief: as §8
[25] = tested on: Rattus norvegicus; test: Change in stroke volume after iv administration of 100 ug/Kg in anesthetized rats; format: functional; method in brief: as §6
[26] = tested on: Rattus norvegicus; test: Change in respiratory frequency after iv administration of 50 ug/Kg in anesthetized rats; format: functional; method in brief: as §6

Compound: COc1ccc(C2C(c3ccc(OC)c(OC)c3)[C@H](C(=O)NCCCC/N=C(\N)NCC=C(C)C)[C@@H]2C(=O)NCCCC/N=C(\N)NCC=C(C)C)cc1OC (some centres undefined) [CARACASANDIAMIDE]
- BP [1]: -43 mmHg
- Change in BP [1]: -55%
- BP [2]: 3 mmHg
- BP [3]: -53 mmHg
- Change in BP [3]: -68%
- BP [4]: -47 mmHg
- BP [5]: 5 mmHg
- BP [6]: -22 mmHg
- BP [7]: -12 mmHg
- BP [8]: -31 mmHg
- Change in BP [8]: -40%
- BP [9]: -16 mmHg
- Heart rate [10]: -14 beats min-1
- Heart rate [11]: 7 beats min-1
- Heart rate [12]: -46 beats min-1
- Heart rate [13]: 24 beats min-1
- Heart rate [14]: -57 beats min-1
- Change in mean aortic flow [15]: 15%
- Mean aortic flow [15]: 11 mL/min
- dP/dt [16]: 2967 mmHg s-1
- Change in dP/dt [17]: 54%
- dP/dt [17]: 3282 mmHg s-1
- dP/dt [18]: -6821 mmHg s-1
- Change in dP/dt [19]: 43%
- dP/dt [19]: 2615 mmHg s-1
- dP/dt [20]: 13696 mmHg s-1
- Change in respiratory frequency [21]: -67 beats min-1 and -70%
- Change in respiratory frequency [22]: -15 beats min-1 and -16%
- Change in dP/dt [23]: 77%
- dP/dt [23]: 4708 mmHg s-1
- dP/dt [24]: 2225 mmHg s-1
- Change in stroke volume [25]: 10%
- Stroke volume [25]: 20 µL
- Change in respiratory frequency [26]: 5 beats min-1 and 5%
